The EternaBench riboswitch data

Test system: MS2 coat protein
Experiment: apparent Kd, MS2 coat protein; higher = weaker binding; RNA-MaP array; FMN 200 µM where present
In short: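 Two titrations, one without ligand and one with constant ligand, were run with SNAP-549-labelled MS2 coat protein from 0.7 or 1.5 nM, doubling to 3 µM. The targets were designs transcribed by stalled E. coli RNA polymerase on Illumina sequencing-chip clusters, in 100 mM Tris-HCl pH 7.5, 80 mM KCl, 4 mM MgCl2, BSA, DTT, yeast tRNA and Tween-20. The apparent Kd is the median of filtered per-cluster binding-curve fits, with green signal normalised to red-channel RNA signal and control-cluster median Fmax.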

[1] = ligand present: flavin mononucleotide, designed as: OFF switch for flavin mononucleotide
[2] = designed as: OFF switch for flavin mononucleotide, no ligand
[3] = designed as: ON switch for flavin mononucleotide, no ligand
[4] = ligand present: flavin mononucleotide, designed as: ON switch for flavin mononucleotide

For “UGUCGGAGCAGAGGAUAUAUACAUGAGGAUCACCCAUGUAAAUGAAUGAGCUGGAAACAGCAAGUAUAGAAGGCUGCUCCGACA”, the “apparent Kd” value [1] was 16.5 nM.
With “AAUAUAAGAGCUGGACUCAAAAGAACAUGAGGAUCACCCAUGUAGGAUAUCAGCACGAUAAGUGCUGAGAAGGACAACCAGCUC” the “apparent Kd” value [2] was 14.4 nM and the “apparent Kd” value [1] was 15.2 nM.
In the case of “GUGCGGUCAGGAUAUGCAUGGCGGGACUUGCGUCGUGGCGUGGAGAAGGGACAUGAGGAUCACCCAUGUGGAGU”, the “apparent Kd” value [2] was 76.6 nM and the “apparent Kd” value [1] was 45.3 nM.
With “CUGAGGUCAGGAUAUGCAUGGCGGGACUUGCGUCGUGGCGUGGAGAAGGGACAUGAGGAUCACCCAUGUGGAGA” the “apparent Kd” value [2] was 83 nM and the “apparent Kd” value [1] was 81.1 nM.
For “UUCUACAAGUAAGGAUAUCGGCUAUAGUUAACUCGAGAAGGUACAUGAGGAUCACCCAUGUAGUAGAUACAGACUACUGGCUUG”, the “apparent Kd” value [2] was 10.9 nM and the “apparent Kd” value [1] was 13.3 nM.
With “ACGACGAAAGUCGAACGAUGUAGCAGAAGGACAUGAGGAUCACCCAUGUCAGCUGUAAAAGCCAUGUAGGAUAUGCUACAUCGA” the “apparent Kd” value [2] was 3.51 nM and the “apparent Kd” value [1] was 4.4 nM.
With “CGAAACUACGAGAAGGACAUGUGGUCCUUCAGUUACAUGAGGAUCACCCAUGUAGGAUAUCGUAGUUUCAGGAUCGUGAGAUCA” the “apparent Kd” value [2] was 37.4 nM and the “apparent Kd” value [1] was 7 nM.
In the case of “AAGAAGUGAGGAUAUCGAAGACAGACGAAAAGUCUGUCAAACGAGAAGGCACAUGAGGAUCACCCAUGUAAGAA”, the “apparent Kd” value [2] was 25.9 nM and the “apparent Kd” value [1] was 35.2 nM.
With “UGUCGGAGCAGAGGAUAUUACAUGAGGAUCACCCAUGUAUGAACCAAUAGCAGGAAACAGCAAUGUAAGAAGGCUGCUCCGACA” the “apparent Kd” value [2] was 10.3 nM and the “apparent Kd” value [1] was 77.4 nM.
In the case of “AGAAUGGGCGAGAAGGGAGUACAUGAGGAUCACCCAUGUGGUUGAUGGUGCUCAGGAUAUCGAAGGACCAGGGAGCGUCUCUGG”, the “apparent Kd” value [2] was 185 nM and the “apparent Kd” value [1] was 302 nM.
In the case of “CCCUCACAUGAGGAUCACCCAUGUUAGGAUAUCUACCUGGAGCUUUGAUUAGCCCAACGGAGAAGGAACGUGCA”, the “apparent Kd” value [2] was 19 nM and the “apparent Kd” value [1] was 18.7 nM.
In the case of “GACUCUAAGUUUGUCAGUUAGAGAGAGGAUAUGGAAAACUUGACAUGAGGAUCACCCAUGUAUAAUCAGAAGGCUCGAGUACGA”, the “apparent Kd” value [3] was 12.9 nM and the “apparent Kd” value [4] was 8.91 nM.
“GGUUGUCAUAGUCAUCCUUUCCGUACAUGAGGAUCACCCAUGUAGGAUAUGCUACUCACAGUGUAGCAGAAGGGCGUGUGUCUU” was tested, and the “apparent Kd” value [2] was 16.6 nM and the “apparent Kd” value [1] was 17.6 nM.
For “AUCCGCUCGUCAGGAUAUACGUCACUGCGUCAGCAGUGUGGUAAGAUCACAUGAGGAUCACCCAUGUAGAAGGGACGAGCUGAU”, the “apparent Kd” value [2] was 13.6 nM and the “apparent Kd” value [1] was 276 nM.
“AGGUACAUGAGGAUCACCCAUGUAAGAGACCUCAUGCGAUGUAGAAGGAUAAUCCGAGAAGAGGUAUAGGAUAUACAUGAGAAA” was tested, and the “apparent Kd” value [2] was 177 nM and the “apparent Kd” value [1] was 149 nM.
With “AAAUUGUCAGGAUAUCCAGCUAUACGAAAUAUGUAUACACGGGAGAAGGGACAUGAGGAUCACCCAUGUUUGAA” the “apparent Kd” value [2] was 36.8 nM and the “apparent Kd” value [1] was 45.9 nM.
With “GGAUAGGACAGAGGAUAUACGUGCUAGAGAUACUAGCAAAAUUUCUUCACAUGAGGAUCACCCAUGUAGAAGGCUGUCCUAUCG” the “apparent Kd” value [2] was 4.55 nM and the “apparent Kd” value [1] was 5.6 nM.
In the case of “UCCACUACUGAGAAGGGAUACAUAUAAUUUUAGUCAGGAUAUCGAUACAGUGCAGCAUGAGGACAUGAGGAUCACCCAUGUAUU”, the “apparent Kd” value [3] was 22.3 nM and the “apparent Kd” value [4] was 15.2 nM.
In the case of “UUAAAUCAUGUAGGAUAUGCAUGGCGAAGCUACGCAGAAGGACAUGAGGAUCACCCAUGUUAUAGCGACCAAGUAAGGUUGCAA”, the “apparent Kd” value [2] was 91.6 nM and the “apparent Kd” value [1] was 197 nM.
In the case of “AAUAAACUCACAGGAUAUAGCAGAGGUCGCGUGUACUUACAGGCGACGAUGCUAGAAGGGUGACCACAUGAGGAUCACCCAUGU”, the “apparent Kd” value [3] was 961 nM and the “apparent Kd” value [4] was 153 nM.
“GGAGGACGAAACAUGAGGAUCACCCAUGUGUUAUAAUUAAUAUAGGAUAUGUUUAUACUUUUUGGGCAGAAGGAUGAUAAUGCC” was tested, and the “apparent Kd” value [3] was 19.6 nM and the “apparent Kd” value [4] was 16.1 nM.
In the case of “GGAAAUCAUGUAGGAUAUGCAUGGCGAAGCUACGCAGAAGGACAUGAGGAUCACCCAUGUUAUAGCUACCCAGUUAGGUGGCAA”, the “apparent Kd” value [2] was 122 nM and the “apparent Kd” value [1] was 172 nM.
With “GAGAUGUGAGGAUAUCUGGACCGUGGAAGAGCCACGGUCCGAGAGAAGGCACAUGAGGAUCACCCAUGUGAUGA” the “apparent Kd” value [2] was 38.4 nM and the “apparent Kd” value [1] was 171 nM.
